Measured values taken from ChEMBL document CHEMBL4138195, “Discovery of novel propargylamine-modified 4-aminoalkyl imidazole substituted pyrimidinylthiourea derivatives as multifunctional agents for the treatment of Alzheimer's disease” (Eur J Med Chem, 2018).
Active and inactive are the calls of the source. The rule behind the calls is not given here.

Columns and labels:
[1] = Metal chelating activity assessed as compound-Zn2+ complex formation at 40 uM in presence of ZnCl2 after 30 mins by UV-visible spectrophotometric analysis
Outline: (§1)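 UV–vis spectra (200–500 nm) of compound at 40 µM final, alone or with CuCl2, FeSO4, FeCl3 or ZnCl2 (20 µM final), after 30 min in 20 mM HEPES, 150 mM NaCl, pH 7.4, at room temperature.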

Butyrylcholinesterase = Butyrylcholinesterase (Rattus norvegicus, UniProt Q9JKC1); test: Inhibition of BuChE in rat serum using butyrylthiocholine iodide as substrate after 20 mins by Ellman's method
[2] = Metal chelating activity assessed as compound-Fe2+ complex formation at 40 uM in presence of FeSO4 after 30 mins by UV-visible spectrophotometric analysis; outline: as §1
[3] = Metal chelating activity assessed as compound-Cu2+ complex formation at 40 uM in presence of CuCl2 after 30 mins by UV-visible spectrophotometric analysis; outline: as §1
[4] = Antioxidant activity assessed as inhibition of Cu2+-mediated redox cycling induced hydroxyl radicals generation at 15 uM in presence of ascorbate by fluorescence assay
Outline: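 Hydroxyl radicals from Cu(II) (5 µM) and ascorbate (150 µM), with deferoxamine 1 µM, in PBS (20 mM, 100 mM NaCl, pH 7.4, 0.1% methanol). Ligand at 15 µM, with EDTA as positive control. Conversion of coumarin-3-carboxylic acid (50 µM) to fluorescent 7-hydroxy-CCA followed at 37 °C (ex 395/em 450 nm). Run in triplicate.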

[5] = Inhibition of Cu2+-induced amyloid beta (1 to 42 residues) (unknown origin) aggregation at 50 uM incubated at 37 degC for 24 hrs by dot immunoblot assay
Outline: (§2)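 Aβ1-42 (2000 µM stock in 1% ammonium hydroxide) diluted in […], pH 6.6. Peptide 25 µM ± Cu(II) 25 µM ± compound 50 µM, incubated 37 °C for 24 h. Samples spotted on nitrocellulose, blocked in 5% milk, probed overnight at 4 °C with A11 (oligomers) or 6E10 (total Aβ), HRP secondary, densitometry. N = 4, mean ± SEM; EGCG control.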

Cortical neurone [6] = test: Cytotoxicity against E17 Sprague-Dawley rat primary cortical neurons at 10 to 30 uM after 24 hrs by MTT assay; format: cell-based
[7] = molecular target: T1, Amine oxidase [flavin-containing] B (Homo sapiens, UniProt P27338)
T1 sequence (P27338 whole entry): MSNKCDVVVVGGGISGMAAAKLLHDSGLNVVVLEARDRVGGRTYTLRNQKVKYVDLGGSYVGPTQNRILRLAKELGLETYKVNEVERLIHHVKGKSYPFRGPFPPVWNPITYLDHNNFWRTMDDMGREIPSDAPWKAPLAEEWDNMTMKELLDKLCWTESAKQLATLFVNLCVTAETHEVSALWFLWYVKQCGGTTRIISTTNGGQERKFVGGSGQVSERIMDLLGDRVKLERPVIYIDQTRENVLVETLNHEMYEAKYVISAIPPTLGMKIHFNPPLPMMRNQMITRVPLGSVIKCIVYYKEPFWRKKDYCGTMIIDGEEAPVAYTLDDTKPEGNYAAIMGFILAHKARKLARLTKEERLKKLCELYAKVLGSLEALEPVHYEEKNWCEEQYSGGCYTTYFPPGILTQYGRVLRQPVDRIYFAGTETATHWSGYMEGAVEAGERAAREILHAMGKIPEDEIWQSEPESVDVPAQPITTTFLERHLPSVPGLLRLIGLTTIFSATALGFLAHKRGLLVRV

Rattus norvegicus = species on record: Rattus norvegicus; test: Selectivity index, ratio of IC50 for BuChE in rat serum to IC50 for AChE in rat cortex homogenate; format: tissue-based
Cortical neurone [8] = test: Cytotoxicity against E17 Sprague-Dawley rat primary cortical neurons at 100 uM after 24 hrs by MTT assay; format: cell-based
Outline: (§3)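 Primary cortical neurons from E17 SD rat embryos, trypsin-dissociated and cultured 9 days in neurobasal/B27 on poly-L-lysine (3×10^4 cells/well). Treated at 10, 30 and 100 µM for 24 h, with donepezil as reference. MTT (5 mg/mL, 10 µL) for 4 h at 37 °C, absorbance 490 nm, viability as % of vehicle-treated cells; mean ± SEM.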

Cortical neurone [9] = test: Cytotoxicity against E17 Sprague-Dawley rat primary cortical neurons at 100 uM after 24 hrs by MTT assay relative to donepezil; format: cell-based; outline: as §3
[10] = Inhibition of Cu2+-mediated amyloid beta (1 to 42) (unknown origin) aggregation at 50 uM after 24 hrs by dot blot assay; outline: as §2
[11] = molecular target: Amyloid-beta precursor protein (Homo sapiens) (UniProt P05067); test: Inhibition of amyloid beta (1 to 42) (unknown origin) self aggregation at 50 uM incubated at 37 degC for 24 hrs by dot immunoblot assay; outline: as §2
Amyloid-beta precursor protein (Homo sapiens), sequence (P05067 whole entry): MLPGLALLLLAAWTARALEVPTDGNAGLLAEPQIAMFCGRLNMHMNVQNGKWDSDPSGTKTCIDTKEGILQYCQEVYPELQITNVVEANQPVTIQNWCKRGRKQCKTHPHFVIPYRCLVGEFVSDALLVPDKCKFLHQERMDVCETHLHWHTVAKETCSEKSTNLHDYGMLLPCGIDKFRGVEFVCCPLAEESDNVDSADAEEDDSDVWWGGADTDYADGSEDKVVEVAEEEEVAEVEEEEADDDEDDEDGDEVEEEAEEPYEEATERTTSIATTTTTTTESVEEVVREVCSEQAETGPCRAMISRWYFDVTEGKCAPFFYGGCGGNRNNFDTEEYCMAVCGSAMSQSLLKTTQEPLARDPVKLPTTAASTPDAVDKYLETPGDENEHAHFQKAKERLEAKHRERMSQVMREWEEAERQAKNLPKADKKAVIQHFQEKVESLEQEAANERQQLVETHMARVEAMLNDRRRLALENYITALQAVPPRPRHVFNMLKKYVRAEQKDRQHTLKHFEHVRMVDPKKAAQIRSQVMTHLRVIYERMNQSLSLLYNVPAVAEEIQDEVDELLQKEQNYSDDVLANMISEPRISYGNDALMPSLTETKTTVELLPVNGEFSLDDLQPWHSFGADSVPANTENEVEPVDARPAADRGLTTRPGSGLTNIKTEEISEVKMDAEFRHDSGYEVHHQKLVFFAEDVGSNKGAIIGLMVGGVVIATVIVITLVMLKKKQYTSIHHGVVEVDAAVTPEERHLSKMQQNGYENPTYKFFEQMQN

Butyrylcholinesterase, sequence (Q9JKC1 whole entry): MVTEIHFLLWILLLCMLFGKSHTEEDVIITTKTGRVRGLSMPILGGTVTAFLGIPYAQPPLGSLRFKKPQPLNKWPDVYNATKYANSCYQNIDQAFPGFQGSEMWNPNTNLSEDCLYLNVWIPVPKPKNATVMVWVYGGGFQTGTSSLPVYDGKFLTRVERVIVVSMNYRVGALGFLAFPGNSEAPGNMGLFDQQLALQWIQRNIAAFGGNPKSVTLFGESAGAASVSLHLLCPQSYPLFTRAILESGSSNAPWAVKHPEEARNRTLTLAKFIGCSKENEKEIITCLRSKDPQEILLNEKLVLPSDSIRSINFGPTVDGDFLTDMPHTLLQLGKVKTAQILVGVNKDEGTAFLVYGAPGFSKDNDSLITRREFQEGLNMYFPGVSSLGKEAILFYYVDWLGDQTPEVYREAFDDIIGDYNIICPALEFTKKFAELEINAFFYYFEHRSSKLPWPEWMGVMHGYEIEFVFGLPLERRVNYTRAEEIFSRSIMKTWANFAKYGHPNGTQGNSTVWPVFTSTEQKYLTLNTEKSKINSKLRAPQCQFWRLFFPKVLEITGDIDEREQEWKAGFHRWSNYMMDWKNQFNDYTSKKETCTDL

## C#CCN(C)Cc1cn(-c2cc(NC(=S)NCC)ncn2)cn1
[1]
  Activity: inactive
Butyrylcholinesterase
  IC50: > 40000 nM
[2]
  Activity: inactive
[3]
  Activity: Active
[4]
  Activity: Active
[5]
  inhibition: Active
Cortical neurone [6]
  Activity: Non-Toxic
[7]
  IC50: 1430 nM
Rattus norvegicus
  Ratio IC50: > 123
Cortical neurone [8]
  Activity: Toxic
Cortical neurone [9]
  Activity: Non-Toxic
[10]
  inhibition: Active
[11]
  inhibition: inactive
